# UHRF1 binding – human UHRF1 methylated DNA binding inhibitors; Q96T88; UHRF1 binding to methylated oligo, TR-FRET; inhibition, % at 4.4 µM; 0.75% of 370,000 active; AID 687016; in the data active = inhibition above about 21%;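 note: UHRF1 SRA domain binding a hemimethylated CpG hairpin DNA probe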
# Target sequence (Q96T88 whole entry, looked up, the tested form may be a part): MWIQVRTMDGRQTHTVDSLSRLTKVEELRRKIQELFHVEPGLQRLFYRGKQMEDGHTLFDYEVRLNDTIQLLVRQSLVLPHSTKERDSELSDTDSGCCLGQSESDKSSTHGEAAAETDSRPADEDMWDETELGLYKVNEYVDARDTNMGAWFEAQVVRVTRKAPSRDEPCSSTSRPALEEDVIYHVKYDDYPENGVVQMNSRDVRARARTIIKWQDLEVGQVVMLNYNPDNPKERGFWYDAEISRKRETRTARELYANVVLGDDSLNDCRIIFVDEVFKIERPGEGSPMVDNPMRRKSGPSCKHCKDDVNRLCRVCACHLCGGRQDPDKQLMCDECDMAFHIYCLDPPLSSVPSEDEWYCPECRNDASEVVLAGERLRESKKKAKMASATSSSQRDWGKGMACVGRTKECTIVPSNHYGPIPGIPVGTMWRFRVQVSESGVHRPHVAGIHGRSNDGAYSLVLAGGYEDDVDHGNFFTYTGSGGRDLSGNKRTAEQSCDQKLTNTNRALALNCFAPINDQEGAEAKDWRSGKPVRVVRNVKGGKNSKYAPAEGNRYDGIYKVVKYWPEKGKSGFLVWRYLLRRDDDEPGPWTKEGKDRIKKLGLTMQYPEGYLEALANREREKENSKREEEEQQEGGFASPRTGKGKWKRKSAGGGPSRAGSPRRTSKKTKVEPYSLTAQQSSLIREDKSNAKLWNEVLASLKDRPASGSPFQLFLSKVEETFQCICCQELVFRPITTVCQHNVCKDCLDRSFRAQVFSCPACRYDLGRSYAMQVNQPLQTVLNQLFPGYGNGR
# DDE Tn7 FP inh – DD(E)-Tn7 binding inhibition, primary FP screen; P02675; FP displacement of FITC-Tn7 peptide from fibrin DD(E); 0% = median of compound wells per plate; inhibition, % at 8.3 µM; 0.13% of 370,000 active; AID 720508;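 active = inhibition above the mean of compounds falling within the control limits plus 3 SD of them, cut at about 14% in these data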
#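 System: human fibrin DD(E); quantity: Fibrin-DD(E) at 2 µM final; also added: fluorescent Tn7 probe at 0.1 µM; compound dosing: single nominal test concentration of 8.3 µM per compound; schedule: 10 min preincubation, 3 h with tracer, room temperature; detection: fluorescence polarization of the labelled Tn7 tracer; repeats: one replicate per compound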
# TDP2 inh – blocks human TDP2 phosphodiesterase activity; O95551; recombinant TDP2, T5PNP hydrolysis, p-nitrophenol absorbance 415 nm; inhibition, % at 12.8 µM; 0.34% of 370,000 active; AID 720702;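 active = inhibition above the mean of all tested compounds plus 3 SD, set per campaign, cut at about 25% in these data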
#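 test system = human TDP2 enzyme | input = TDP2 enzyme at 120 nM final | medium = 50 mM Tris-HCl pH 7.5 with Mg2+, KCl, DTT, BSA | also added = T5PNP substrate, 5 mM | times = 2 h at 37 °C | technique = epi absorbance | benchmarks = high control without enzyme, low control DMSO plus TDP2 | replication = each compound tested once, singlicate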
# LEDGF integ inh – blocks HIV-1 LEDGF/p75-dependent DNA integration; TR-FRET IN-LEDGF/p75 DNA integration, Eu/Cy5; inhibition, % at 3.7 µM; 0.64% of 370,000 active;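 active = inhibition above the screen-wide mean plus 3 SD, cut at about 13% in these data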;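 note: signal is the Cy5 over europium emission ratio at 671 and 618 nm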
# Tn6 DDE FP – DD(E)-Tn6 binding inhibition, primary FP screen | Fibrin DD(E) TRITC-Tn6 fluorescence polarization displacement | 0.21% of 370,000 active | AID 720509 | P02675 | inhibition, % at 8.3 µM;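 active = inhibition above a per-campaign cutoff: mean of compounds within control limits plus 3 SD, cut at about 15% in these data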
# MBD2 DNA inh – MBD2-methylated oligo binding inhibition; Q9UBB5; TR-FRET, MBD2 binding to methylated oligonucleotide; inhibition, % at 4.4 µM; 0.31% of 370,000 active; AID 686964; in the data active = inhibition above about 13%
# Numbers stand for hits; - = inactive; ! = not confirmed by another sample. Compounds with a hit are over-represented: about 1.9% of the library has one in this group of screens.
SMILES,UHRF1 binding,DDE Tn7 FP inh,TDP2 inh,LEDGF integ inh,Tn6 DDE FP,MBD2 DNA inh
CC(=O)Nc1ccc(NC(=O)COC(=O)c2ccc(S(=O)(=O)NCc3ccco3)cc2)cc1,-,-,-,-,-,-
COc1cc2c(cc1OC)C(C)=NCC2,-,-,-,-,18.6,-
Cc1cccc2sc(N(CCCN(C)C)C(=O)c3ccc(C(=O)c4ccccc4)cc3)nc12,34.0!,-,-,-,-,-
Cc1ccc(Cc2c(-c3ccc(C)cc3)nc3cc(C)ccn23)cc1,23,-,-,-,-,-
Cc1cccc(-c2cccc3c4c([nH]c23)[C@@H]2C[C@H](N(C)C(=O)Nc3ccccc3C)[C@H]([C@H](C)O)CN2CC4)c1,-,-,-,-,-,-
CN1CCCCC(NC(=O)C2CCCCC2)C1=O (centres undefined),-,-,-,-,-,-
COc1ccc(Cl)cc1NC(=O)CSc1nnc(CNC(=O)c2ccco2)o1,22,-,-,-,-,-
Cc1ccc(C(=O)N/N=c2\oc3ccccc3cc2C(N)=O)cc1,-,-,-,-,-,-
CCn1cc(C(=O)NCCCN2CCN(C)CC2)c(=O)c2cc(S(=O)(=O)N3CCc4ccccc4C3)ccc21,41,-,-,-,-,-
Cc1cc(NC(=O)COC(=O)CNC(=O)c2cccs2)c([N+](=O)[O-])cc1C,-,-,-,-,-,-
Cc1ccc(NN2C(=O)C=C(c3ccccc3)C2=O)cc1,21,-,-,-,-,-
CC(C)CCn1c(COc2ccccc2)n[nH]c1=S,21.4,-,-,-,-,-
CCCCOCCCNC(=S)Nc1ccc(S(=O)(=O)N2CCOCC2)cc1,-,-,-,-,-,-
CCOC(=O)c1c(NC(=O)c2ccc(S(=O)(=O)N3CCOCC3)cc2)sc2c1CC(C)(C)NC2(C)C,-,-,-,-,-,-
CCCCNC(=O)N1CCN(C(=O)c2ccco2)CC1,-,-,-,-,-,-
COc1ccccc1CNS(=O)(=O)c1ccc(F)cc1Br,-,-,-,-,-,-
c1ccc2c(c1)OCc1nccn1-2,-,-,-,-,-,-
Cc1nc2ccc(NC(=O)c3ccc(S(=O)(=O)N(C)c4ccccc4)cc3)cc2s1,26,-,-,-,-,-
O=C1Cn2nnc(-c3ccccc3)c2C2c3cc(Br)ccc3CCN12 (centres undefined),-,-,-,-,-,-
Cc1cc(Cl)ccc1OCC(=O)NCCC(=O)O,-,-,-,-,-,-
C[N+]1(C)[C@H]2CC[C@H]1CC(OC(=O)C(O)c1ccccc1)C2 (some centres undefined),-,-,-,-,-,-
CN(C)c1ccc(C(=O)NC2(N3CCC3=O)CCCC2)cc1,31,-,-,-,-,-
CC(C)Oc1ccc(CCC(=O)N/N=C/c2ccncc2)cc1,27,-,-,-,-,-
CCCCCCCCSc1n[nH]c(N)n1,-,-,-,-,-,-
COc1cccc(CC(=O)Nc2cc(S(=O)(=O)N3CCCCC3)ccc2C)c1,-,-,-,-,-,-
CC(=O)C(C(C)=O)c1c(Cl)c(O)c(O)c2c(C(=O)c3ccccc3)coc12,-,-,-,51,-,-
O=S(=O)(c1ccc(F)cc1)N1CCCc2nc(-c3ccc(Br)cc3)ccc21,-,-,-,-,-,-
c1coc(-c2nc3ccccc3nc2-c2ccco2)c1,53,-,28,48,-,-
CCCCCCC12C(=Cc3cc4c(cc31)OCCO4)c1cc(OC)c(OC)cc1C(CC(=O)NCc1ccccc1)N2C(=O)OC (centres undefined),-,-,-,-,-,-

# Screening results from PubChem BioAssay.
